Assay results taken from ChEMBL document CHEMBL4265871, “Novel alkylated azoles as potent antifungals” (Eur J Med Chem, 2017).
≈ marks a conversion by molar mass, not a printed value.

What was measured:
Candida albicans [1] = experiment: Antifungal activity against Candida albicans ATCC 10231 incubated for 48 hrs by modified CLSI M27-A3 protocol based method; format: functional; conditions: ATCC 10231, 48 h, read-out: MIC100
Procedure, shortened: (§1)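 For C. albicans ATCC 10231, C. krusei ATCC 6258 and C. parapsilosis ATCC 22019, MIC-0 was read, meaning complete growth inhibition. For azole controls, MIC-2 (50% growth inhibition) was reported instead. Caspofungin and voriconazole were tested here; other controls came from earlier work.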

Candida albicans [2] = experiment: Antifungal activity against Candida albicans ATCC 64124 incubated for 48 hrs by modified CLSI M27-A3 protocol based method; format: functional; conditions: ATCC 64124, 48 h
Candida albicans [3] = experiment: Antifungal activity against ITC and FLC-susceptible Candida albicans ATCC MYA-2876 incubated for 48 hrs by modified CLSI M27-A3 protocol based method; format: functional; conditions: ATCC MYA-2876, 48 h
Procedure, shortened: (§2)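 Because these Candida strains show trailing growth, MIC-2 was read, meaning 50% growth inhibition. Caspofungin and voriconazole were tested here; other controls came from earlier work.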

Candida albicans [4] = experiment: Antifungal activity against ITC and FLC-resistant Candida albicans ATCC MYA-90819 incubated for 48 hrs by modified CLSI M27-A3 protocol based method; format: functional; conditions: ATCC MYA-90819, 48 h
Candida albicans [5] = experiment: Antifungal activity against ITC and FLC-susceptible Candida albicans ATCC MYA-2310 incubated for 48 hrs by modified CLSI M27-A3 protocol based method; format: functional; conditions: ATCC MYA-2310, 48 h
Candida albicans [6] = experiment: Antifungal activity against ITC and FLC-resistant Candida albicans ATCC 1237 incubated for 48 hrs by modified CLSI M27-A3 protocol based method; format: functional; conditions: ATCC 1237, 48 h; procedure, shortened: as §2
Nakaseomyces glabratus = experiment: Antifungal activity against Candida glabrata ATCC 2001 incubated for 48 hrs by modified CLSI M27-A3 protocol based method; format: functional; conditions: ATCC 2001, 48 h
Candida parapsilosis = experiment: Antifungal activity against Candida parapsilosis ATCC 22019 incubated for 48 hrs by modified CLSI M27-A3 protocol based method; format: functional; conditions: Lodderomyces parapsilosis, ATCC 22019, 48 h; read-out: MIC100; procedure, shortened: as §1
Aspergillus nidulans = experiment: Antifungal activity against Aspergillus nidulans ATCC 38163 incubated for 48 hrs by CLSI M38-A2 protocol based method; format: functional; conditions: ATCC 38163, 48 h, read-out: MIC100
Aspergillus terreus = experiment: Antifungal activity against Aspergillus terreus ATCC MYA-3633 incubated for 48 hrs by CLSI M38-A2 protocol based method; format: functional; conditions: ATCC MYA-3633, 48 h, read-out: MIC100
[7] = Hemolytic activity in mouse erythrocytes assessed as hemolysis level at 3.9 ug/ml incubated for 1 hr at 37 degC; format: ADME, cell-based, Erythrocyte; conditions: read-out: Activity
Procedure, shortened: (§3)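 Mouse erythrocytes incubated 1 h at 37 °C with test agents over 1.95 to 125 µg/mL. Percent lysis is read for each concentration.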

[8] = Hemolytic activity in mouse erythrocytes assessed as hemolysis level at 7.8 ug/ml incubated for 1 hr at 37 degC; format: ADME, cell-based, Erythrocyte; conditions: read-out: Activity; procedure, shortened: as §3
[9] = Hemolytic activity in mouse erythrocytes assessed as hemolysis level at 31.3 ug/ml incubated for 1 hr at 37 degC; format: ADME, cell-based, Erythrocyte; conditions: read-out: Activity; procedure, shortened: as §3
[10] = Hemolytic activity in mouse erythrocytes assessed as hemolysis level at 125 ug/ml incubated for 1 hr at 37 degC; format: ADME, cell-based, Erythrocyte; conditions: read-out: Activity; procedure, shortened: as §3
[11] = Selectivity index, ratio of EC50 for toxicity in human A549 cells to MIC100 for antifungal activity against Candida albicans ATCC 10231; format: cell-based; conditions: read-out: Selectivity Index
Procedure, shortened: (§4)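 Selectivity index is the EC50 against the mammalian line (A549 or BEAS-2B) divided by the MIC against the given fungal strain.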

[12] = Selectivity index, ratio of EC50 for toxicity in human BEAS2B cells to MIC50 for antifungal activity against Candida albicans ATCC 64124; format: cell-based; conditions: BEAS-2B cells, read-out: Selectivity Index; procedure, shortened: as §4
[13] = Selectivity index, ratio of EC50 for toxicity in human BEAS2B cells to MIC100 for antifungal activity against Candida albicans ATCC 10231; format: cell-based; conditions: BEAS-2B cells, read-out: Selectivity Index; procedure, shortened: as §4
[14] = Selectivity index, ratio of EC50 for toxicity in human A549 cells to MIC50 for antifungal activity against Candida albicans ATCC 64124; format: cell-based; conditions: read-out: Selectivity Index; procedure, shortened: as §4
[15] = Selectivity index, ratio of EC50 for toxicity in human A549 cells to MIC50 for antifungal activity against ITC and FLC-susceptible Candida albicans ATCC MYA-2876; format: cell-based; conditions: read-out: Selectivity Index; procedure, shortened: as §4
[16] = Selectivity index, ratio of EC50 for toxicity in human A549 cells to MIC50 for antifungal activity against ITC and FLC-resistant Candida albicans ATCC MYA-90819; format: cell-based; conditions: read-out: Selectivity Index; procedure, shortened: as §4
[17] = Selectivity index, ratio of EC50 for toxicity in human BEAS2B cells to MIC50 for antifungal activity against ITC and FLC-resistant Candida albicans ATCC MYA-90819; format: cell-based; conditions: BEAS-2B cells, read-out: Selectivity Index
Procedure, shortened: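 Ratio of the compound's EC50 against BEAS-2B cells to its MIC against the named C. albicans strain. […] For C. albicans strains other than ATCC 10231, trailing growth meant MIC-2 was taken, meaning 50% growth inhibition.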

[18] = Selectivity index, ratio of EC50 for toxicity in human A549 cells to MIC50 for antifungal activity against ITC and FLC-susceptible Candida albicans ATCC MYA-2310; format: cell-based; conditions: read-out: Selectivity Index; procedure, shortened: as §4
[19] = Selectivity index, ratio of EC50 for toxicity in human A549 cells to MIC50 for antifungal activity against ITC and FLC-resistant Candida albicans ATCC 1237; format: cell-based; conditions: read-out: Selectivity Index; procedure, shortened: as §4
[20] = Selectivity index, ratio of EC50 for toxicity in human BEAS2B cells to MIC50 for antifungal activity against ITC and FLC-resistant Candida albicans ATCC 1237; format: cell-based; conditions: BEAS-2B cells, read-out: Selectivity Index; procedure, shortened: as §4
[21] = Selectivity index, ratio of EC50 for toxicity in human A549 cells to MIC50 for antifungal activity against ITC and FLC-resistant Candida albicans ATCC MYA-1003; format: cell-based; conditions: read-out: Selectivity Index; procedure, shortened: as §4
[22] = Selectivity index, ratio of EC50 for toxicity in human BEAS2B cells to MIC50 for antifungal activity against ITC and FLC-resistant Candida albicans ATCC MYA-1003; format: cell-based; conditions: BEAS-2B cells, read-out: Selectivity Index; procedure, shortened: as §4
[23] = Selectivity index, ratio of EC50 for toxicity in human BEAS2B cells to MIC50 for antifungal activity against Candida glabrata ATCC 2001; format: cell-based; conditions: BEAS-2B cells, read-out: Selectivity Index; procedure, shortened: as §4
[24] = Selectivity index, ratio of […] for toxicity in human A549 cells to MIC50 for antifungal activity against Aspergillus flavus ATCC MYA-3631; format: cell-based; conditions: read-out: Selectivity Index
[25] = Selectivity index, ratio of […] for toxicity in human BEAS2B cells to MIC50 for antifungal activity against Aspergillus flavus ATCC MYA-3631; format: cell-based; conditions: BEAS-2B cells, read-out: Selectivity Index
[26] = Selectivity index, ratio of […] for toxicity in human A549 cells to MIC50 for antifungal activity against Aspergillus nidulans ATCC 38163; format: cell-based; conditions: read-out: Selectivity Index
[27] = Selectivity index, ratio of […] for toxicity in human BEAS2B cells to MIC50 for antifungal activity against Aspergillus terreus ATCC MYA-3633; format: cell-based; conditions: BEAS-2B cells, read-out: Selectivity Index
[28] = Selectivity index, ratio of EC50 for toxicity in human A549 cells to MIC50 for antifungal activity against Candida krusei ATCC 6258

Row | SMILES | MIC (Candida albicans [1]) [µM] | MIC50 (Candida albicans [2]) [µM] | MIC50 (Candida albicans [3]) [µM] | MIC50 (Candida albicans [4]) [µM] | MIC50 (Candida albicans [5]) [µM] | MIC50 (Candida albicans [6]) [µM] | MIC50 (Nakaseomyces glabratus) [µM] | MIC (Candida parapsilosis) [µM] | MIC (Aspergillus nidulans) [µM] | MIC (Aspergillus terreus) [µM] | hemolysis at 1 h, 3.9 ug/ml [7] [%] | hemolysis at 1 h, 7.8 ug/ml [8] [%] | hemolysis at 1 h, 31.3 ug/ml [9] [%] | hemolysis at 1 h, 125 ug/ml [10] [%] | selectivity ratio [11] | selectivity ratio [12] | selectivity ratio [13] | selectivity ratio [14] | selectivity ratio [15] | selectivity ratio [16] | other results
1 | CCCCCC(O)(Cn1cncn1)c1ccc(F)cc1F (centres undefined) | 6.6 (≈ 1.95 µg/mL) | 26.4 (≈ 7.8 µg/mL) | 26.4 (≈ 7.8 µg/mL) | 13.2 (≈ 3.9 µg/mL) | 26.4 (≈ 7.8 µg/mL) | 26.4 (≈ 7.8 µg/mL) | 26.4 (≈ 7.8 µg/mL) | < 0.1 | 3.3 (≈ 0.975 µg/mL) | > 106 | 0 | 0 | 10.1 | 45.4 | 16 | 4 | 16 | 4 | 4 | 8 | selectivity ratio [17]: 8; selectivity ratio [18]: 4; selectivity ratio [19]: 4; selectivity ratio [20]: 4; selectivity ratio [21]: 16; selectivity ratio [22]: 16; selectivity ratio [23]: 4; selectivity ratio [24]: 2; selectivity ratio [25]: 2; selectivity ratio [26]: 32; selectivity ratio [27]: 1; selectivity ratio [28]: 130
2 | CCCCCCC(O)(Cn1cncn1)c1ccc(F)cc1 (centres undefined) | 53.5 (≈ 15.6 µg/mL) | > 107 | 26.8 (≈ 7.81 µg/mL) | 3.3 (≈ 0.962 µg/mL) | 26.8 (≈ 7.81 µg/mL) | 107 (≈ 31.3 µg/mL) | 26.8 (≈ 7.81 µg/mL) | 1.6 (≈ 0.466 µg/mL) | 6.7 (≈ 1.95 µg/mL) | 53.5 (≈ 15.6 µg/mL) | 0 | 5.2 | 0 | 24.1 | 2 | 1 | 2 | 1 | 4 | 32 | selectivity ratio [17]: 32; selectivity ratio [18]: 4; selectivity ratio [19]: 1; selectivity ratio [20]: 1; selectivity ratio [21]: 4; selectivity ratio [22]: 4; selectivity ratio [23]: 4; selectivity ratio [24]: 1; selectivity ratio [25]: 1; selectivity ratio [26]: 16; selectivity ratio [27]: 2; selectivity ratio [28]: 32
